ChEMBL document CHEMBL1133647, “Discovery of a potent, highly selective, and orally efficacious small-molecule activator of the insulin receptor” (J Med Chem, 2000)
Activity calls are given as the source filed them. Unless noted, the rule behind the calls is not given here.

Legend:
[1] = plasma clearance in preclinical species was measured after Intravenous administration at the given dose (0.05 mg/kg) in rat; format: ADME, organism-based; conditions: read-out: Clp
Method in brief: (§1)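 Male rats, beagle dogs and rhesus monkeys dosed iv in ethanol/PEG400/water (1:3:6, v/v/v), n = 2. Plasma extracted and drug quantified by LC-MS/MS (LOQ = 8-100 ng/mL) against a dihydroxybenzoquinone internal standard.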

[2] = tested on: Canis familiaris; assay: plasma clearance in preclinical species was measured after Intravenous administration at the given dose (0.1 mg/kg) in dog; format: ADME, organism-based, Canis lupus familiaris; conditions: in vivo; method in brief: as §1
[3] = plasma clearance in preclinical species was measured after Intravenous administration at the given dose (0.01 mg/kg) in monkey; format: ADME, organism-based; conditions: simiiformes, in vivo; method in brief: as §1
[4] = maximum concentration in plasma in preclinical species was measured after oral administration at the given dose (0.5 mg/kg) in dog; format: ADME, organism-based, Canis lupus familiaris; parameters: dose 0.5 mg/kg, route oral
Method in brief: (§2)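 Beagle dogs or rhesus monkeys (male) dosed orally at 0.5 mg/kg as a 0.5% methylcellulose suspension with 0.02% sodium lauryl sulfate. Plasma extracted and drug measured by LC-MS/MS (LOQ = 8-100 ng/mL) with an internal standard; bioavailability relative to iv dosing.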

[5] = maximum concentration in plasma in preclinical species was measured after oral administration at the given dose (0.5 mg/kg) in monkey; format: ADME, organism-based; parameters: dose 0.5 mg/kg, route oral; conditions: simiiformes; method in brief: as §2
[6] = maximum concentration in plasma in preclinical species was measured after oral administration at the given dose (0.5 mg/kg) in rat; format: ADME, organism-based; parameters: dose 0.5 mg/kg, route oral
Method in brief: (§3)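 Male rats dosed orally at 0.5 mg/kg in ethanol/PEG400/water (1:3:6, v/v/v). Plasma extracted and drug measured by LC-MS/MS (LOQ = 8-100 ng/mL) with an internal standard; bioavailability relative to iv dosing.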

[7] = area under curve in preclinical species was measured after oral administration at the given dose (0.5 mg/kg) in monkey; format: ADME, organism-based; conditions: simiiformes, in vivo; method in brief: as §2
[8] = area under curve in preclinical species was measured after Intravenous administration at the given dose (0.01 mg/kg) in monkey; format: ADME, organism-based; conditions: simiiformes, in vivo; method in brief: as §1
[9] = area under curve in preclinical species was measured after Intravenous administration at the given dose (0.05 mg/kg) in rat; format: ADME, organism-based; conditions: in vivo; method in brief: as §1
[10] = area under curve in preclinical species was measured after Intravenous administration at the given dose (0.1 mg/kg) in dog; format: ADME, organism-based, Canis lupus familiaris; conditions: in vivo; method in brief: as §1
[11] = area under curve in preclinical species was measured after oral administration at the given dose (0.5 mg/kg) in dog; format: ADME, organism-based, Canis lupus familiaris; conditions: in vivo; method in brief: as §2
[12] = bioavailability in preclinical species was measured after oral administration at the given dose (0.5 mg/kg) in dog; format: ADME, organism-based, Canis lupus familiaris; conditions: in vivo; method in brief: as §2
[13] = bioavailability in preclinical species was measured after oral administration at the given dose (0.5 mg/kg) in monkey; format: ADME, organism-based; conditions: primates, in vivo; method in brief: as §2
[14] = terminal half life in preclinical species was measured after Intravenous administration at the given dose (0.01 mg/kg) in monkey; format: ADME, organism-based; conditions: simiiformes, in vivo; method in brief: as §1
[15] = terminal half life in preclinical species was measured after Intravenous administration at the given dose (0.05 mg/kg) in rat; format: ADME, organism-based; conditions: in vivo; method in brief: as §1
[16] = tested on: Canis familiaris; assay: terminal half life in preclinical species was measured after Intravenous administration at the given dose (0.1 mg/kg) in dog; format: ADME, organism-based, Canis lupus familiaris; conditions: in vivo; method in brief: as §1
[17] = volume of distribution in preclinical species was measured after Intravenous administration at the given dose (0.01 mg/kg) in monkey; format: ADME, organism-based; conditions: simiiformes, in vivo; method in brief: as §1
[18] = volume of distribution in preclinical species was measured after Intravenous administration at the given dose (0.05 mg/kg) in rat; format: ADME, organism-based; conditions: in vivo, read-out: Vdss; method in brief: as §1
[19] = tested on: Canis familiaris; assay: volume of distribution in preclinical species was measured after Intravenous administration at the given dose (0.1 mg/kg) in dog; format: ADME, organism-based, Canis lupus familiaris; conditions: in vivo; method in brief: as §1
[20] = Time taken for maximum concentration in preclinical species was measured after oral administration at the given dose (0.5 mg/kg) in dog; format: ADME, organism-based, Canis lupus familiaris; conditions: in vivo; method in brief: as §2
[21] = Time taken for maximum concentration in preclinical species was measured after oral administration at the given dose (0.5 mg/kg) in monkey; format: ADME, organism-based; conditions: simiiformes, in vivo; method in brief: as §2
[22] = Time taken for maximum concentration in preclinical species was measured after oral administration at the given dose (0.5 mg/kg) in rat; format: ADME, organism-based; conditions: in vivo; method in brief: as §3
[23] = target: Epidermal growth factor receptor (Homo sapiens) (UniProt P00533); assay: Percent epidermal growth factor receptor (EGFR) activity at 30 uM (NS = less than 5% activation); format: functional
Epidermal growth factor receptor (Homo sapiens), sequence (P00533 whole entry): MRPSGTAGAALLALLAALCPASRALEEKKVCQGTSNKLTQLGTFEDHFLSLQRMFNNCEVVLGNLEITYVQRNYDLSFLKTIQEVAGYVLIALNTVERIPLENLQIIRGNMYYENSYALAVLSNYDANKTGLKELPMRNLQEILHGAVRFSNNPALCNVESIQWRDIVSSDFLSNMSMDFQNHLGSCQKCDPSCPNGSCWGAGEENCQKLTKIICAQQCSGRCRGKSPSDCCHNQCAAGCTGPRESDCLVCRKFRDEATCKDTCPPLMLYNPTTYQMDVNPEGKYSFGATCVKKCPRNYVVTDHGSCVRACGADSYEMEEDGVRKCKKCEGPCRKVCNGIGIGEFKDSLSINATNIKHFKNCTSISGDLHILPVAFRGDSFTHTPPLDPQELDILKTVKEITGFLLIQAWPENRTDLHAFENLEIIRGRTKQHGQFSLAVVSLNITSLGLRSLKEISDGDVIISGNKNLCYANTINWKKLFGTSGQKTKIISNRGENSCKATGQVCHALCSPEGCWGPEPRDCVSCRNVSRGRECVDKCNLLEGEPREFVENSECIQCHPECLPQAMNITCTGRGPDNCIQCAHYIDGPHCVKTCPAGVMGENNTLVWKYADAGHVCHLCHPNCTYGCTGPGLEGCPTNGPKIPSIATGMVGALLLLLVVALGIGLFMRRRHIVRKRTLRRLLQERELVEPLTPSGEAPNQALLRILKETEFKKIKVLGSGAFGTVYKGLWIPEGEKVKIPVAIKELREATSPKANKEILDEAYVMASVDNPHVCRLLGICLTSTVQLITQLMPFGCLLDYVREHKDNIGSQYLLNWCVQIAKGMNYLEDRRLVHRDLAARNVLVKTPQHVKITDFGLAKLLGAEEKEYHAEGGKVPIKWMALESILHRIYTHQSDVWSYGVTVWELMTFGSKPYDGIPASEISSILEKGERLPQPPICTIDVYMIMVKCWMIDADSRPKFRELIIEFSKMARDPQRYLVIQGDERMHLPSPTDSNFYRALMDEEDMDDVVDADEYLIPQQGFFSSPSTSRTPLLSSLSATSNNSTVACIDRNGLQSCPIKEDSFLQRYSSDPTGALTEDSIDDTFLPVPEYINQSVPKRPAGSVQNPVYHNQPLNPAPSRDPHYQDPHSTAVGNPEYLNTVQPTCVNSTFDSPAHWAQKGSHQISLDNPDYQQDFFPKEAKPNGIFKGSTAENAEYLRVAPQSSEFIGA
Method in brief: (§4)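 EGFR counterscreen: cell-based receptor activation assay run like the CHO IR assay (20 min compound exposure, lysate capture, radiometric kinase readout). Compound tested at 30 uM; result as % of control response to 100 nM EGF.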

[24] = target: T1, Insulin receptor (Homo sapiens, UniProt P06213); assay: Activation of human insulin receptor tyrosine kinase (IRTK)
T1 sequence (P06213 28-758 limits assumed): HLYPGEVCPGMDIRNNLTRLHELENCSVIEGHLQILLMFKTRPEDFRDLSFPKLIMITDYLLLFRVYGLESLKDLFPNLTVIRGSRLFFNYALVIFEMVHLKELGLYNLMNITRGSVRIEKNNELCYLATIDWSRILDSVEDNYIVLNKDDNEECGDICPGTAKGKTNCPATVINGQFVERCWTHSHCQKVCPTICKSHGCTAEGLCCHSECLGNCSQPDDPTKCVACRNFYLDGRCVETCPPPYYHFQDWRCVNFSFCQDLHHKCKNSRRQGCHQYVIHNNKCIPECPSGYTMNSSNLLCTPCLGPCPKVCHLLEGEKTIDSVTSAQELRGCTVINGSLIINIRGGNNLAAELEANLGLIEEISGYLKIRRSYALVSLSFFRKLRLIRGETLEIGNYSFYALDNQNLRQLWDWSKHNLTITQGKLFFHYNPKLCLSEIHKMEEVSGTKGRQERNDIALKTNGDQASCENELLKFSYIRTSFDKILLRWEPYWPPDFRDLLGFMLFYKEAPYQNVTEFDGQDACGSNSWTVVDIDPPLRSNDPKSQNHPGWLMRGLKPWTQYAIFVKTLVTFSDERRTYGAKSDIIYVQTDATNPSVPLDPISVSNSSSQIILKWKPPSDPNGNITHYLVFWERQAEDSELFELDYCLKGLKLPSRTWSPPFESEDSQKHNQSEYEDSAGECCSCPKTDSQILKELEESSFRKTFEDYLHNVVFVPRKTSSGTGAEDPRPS
T1 sequence (P06213 763-1382 limits assumed): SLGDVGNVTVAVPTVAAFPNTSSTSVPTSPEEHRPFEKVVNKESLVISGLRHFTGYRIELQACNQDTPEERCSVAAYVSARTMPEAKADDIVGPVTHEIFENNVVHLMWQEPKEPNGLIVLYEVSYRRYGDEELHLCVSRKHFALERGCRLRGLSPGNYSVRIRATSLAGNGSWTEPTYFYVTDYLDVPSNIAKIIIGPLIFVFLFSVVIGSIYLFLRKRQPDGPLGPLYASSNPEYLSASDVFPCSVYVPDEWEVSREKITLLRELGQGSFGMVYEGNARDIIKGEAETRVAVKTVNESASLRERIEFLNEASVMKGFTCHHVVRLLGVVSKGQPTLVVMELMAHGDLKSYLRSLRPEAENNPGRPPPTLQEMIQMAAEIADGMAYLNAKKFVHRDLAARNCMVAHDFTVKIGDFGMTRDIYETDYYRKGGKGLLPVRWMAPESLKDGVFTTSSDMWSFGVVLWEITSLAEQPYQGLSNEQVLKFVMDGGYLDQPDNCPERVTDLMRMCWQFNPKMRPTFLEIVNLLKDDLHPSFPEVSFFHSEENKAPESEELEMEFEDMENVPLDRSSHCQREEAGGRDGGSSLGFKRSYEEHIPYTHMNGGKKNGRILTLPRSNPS
Method in brief: (§5)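 CHO cells stably transfected with human insulin receptor, plated 150 000 cells/well for 24 h, serum-starved 2 h, then exposed to compound 20 min at 37 °C. Lysate IR captured on anti-IR antibody wells (16 h, 4 °C), kinase reaction 40 min at 25 °C, radioactivity on phosphocellulose filters. Activity as % of maximal response to 100 nM insulin.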

[25] = target: Insulin-like growth factor 1 receptor (Homo sapiens) (UniProt P08069); assay: Percent insulin like growth factor receptor(IGFIR) activity at 30 uM (NS = less than 5% activation); format: functional
Insulin-like growth factor 1 receptor (Homo sapiens), sequence (P08069 31-736 limits assumed): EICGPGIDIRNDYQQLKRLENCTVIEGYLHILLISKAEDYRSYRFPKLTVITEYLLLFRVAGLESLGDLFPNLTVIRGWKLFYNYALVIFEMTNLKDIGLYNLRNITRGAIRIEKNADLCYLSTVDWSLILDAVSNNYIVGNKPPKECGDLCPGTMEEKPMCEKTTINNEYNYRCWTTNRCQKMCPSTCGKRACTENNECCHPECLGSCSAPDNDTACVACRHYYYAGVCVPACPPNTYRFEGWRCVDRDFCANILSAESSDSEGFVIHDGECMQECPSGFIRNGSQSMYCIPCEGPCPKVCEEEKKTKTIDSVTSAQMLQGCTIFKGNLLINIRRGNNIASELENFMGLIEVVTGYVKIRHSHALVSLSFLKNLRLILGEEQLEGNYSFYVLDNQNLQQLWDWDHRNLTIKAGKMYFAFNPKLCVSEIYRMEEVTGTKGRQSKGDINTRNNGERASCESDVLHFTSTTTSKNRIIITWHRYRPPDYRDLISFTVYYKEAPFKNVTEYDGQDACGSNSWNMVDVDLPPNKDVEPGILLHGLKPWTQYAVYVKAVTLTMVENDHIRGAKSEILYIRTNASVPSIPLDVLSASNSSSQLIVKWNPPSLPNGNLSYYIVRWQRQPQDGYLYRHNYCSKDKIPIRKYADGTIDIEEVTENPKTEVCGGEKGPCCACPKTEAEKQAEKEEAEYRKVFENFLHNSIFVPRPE
Insulin-like growth factor 1 receptor (Homo sapiens), sequence (P08069 741-1367 limits assumed): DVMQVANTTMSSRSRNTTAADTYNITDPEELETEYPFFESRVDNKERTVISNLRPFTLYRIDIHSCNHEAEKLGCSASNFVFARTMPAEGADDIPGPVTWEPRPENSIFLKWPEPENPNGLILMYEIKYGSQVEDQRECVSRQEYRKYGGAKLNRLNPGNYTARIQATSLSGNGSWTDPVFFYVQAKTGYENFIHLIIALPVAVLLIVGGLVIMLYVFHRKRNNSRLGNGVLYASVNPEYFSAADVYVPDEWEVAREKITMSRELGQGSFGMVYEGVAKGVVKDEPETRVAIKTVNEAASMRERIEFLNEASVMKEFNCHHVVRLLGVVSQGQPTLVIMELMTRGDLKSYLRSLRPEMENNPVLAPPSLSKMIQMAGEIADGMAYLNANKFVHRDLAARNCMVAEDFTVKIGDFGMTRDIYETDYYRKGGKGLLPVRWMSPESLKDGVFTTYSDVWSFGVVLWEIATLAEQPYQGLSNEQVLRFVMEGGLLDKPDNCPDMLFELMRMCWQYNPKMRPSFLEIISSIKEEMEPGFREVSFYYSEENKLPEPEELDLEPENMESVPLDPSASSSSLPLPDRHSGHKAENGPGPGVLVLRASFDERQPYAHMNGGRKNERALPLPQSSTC
Method in brief: (§6)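 IGFIR counterscreen: cell-based receptor activation assay run like the CHO IR assay (20 min compound exposure, lysate capture, radiometric kinase readout). Compound tested at 30 uM; result as % of control response to 100 nM IGFI.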

[26] = target: Platelet-derived growth factor receptor beta (Homo sapiens) (UniProt P09619); assay: Percent platelet derived growth factor receptor (PDGFR) activity at 30 uM (NS = less than 5% activation); format: functional
Platelet-derived growth factor receptor beta (Homo sapiens), sequence (P09619 whole entry): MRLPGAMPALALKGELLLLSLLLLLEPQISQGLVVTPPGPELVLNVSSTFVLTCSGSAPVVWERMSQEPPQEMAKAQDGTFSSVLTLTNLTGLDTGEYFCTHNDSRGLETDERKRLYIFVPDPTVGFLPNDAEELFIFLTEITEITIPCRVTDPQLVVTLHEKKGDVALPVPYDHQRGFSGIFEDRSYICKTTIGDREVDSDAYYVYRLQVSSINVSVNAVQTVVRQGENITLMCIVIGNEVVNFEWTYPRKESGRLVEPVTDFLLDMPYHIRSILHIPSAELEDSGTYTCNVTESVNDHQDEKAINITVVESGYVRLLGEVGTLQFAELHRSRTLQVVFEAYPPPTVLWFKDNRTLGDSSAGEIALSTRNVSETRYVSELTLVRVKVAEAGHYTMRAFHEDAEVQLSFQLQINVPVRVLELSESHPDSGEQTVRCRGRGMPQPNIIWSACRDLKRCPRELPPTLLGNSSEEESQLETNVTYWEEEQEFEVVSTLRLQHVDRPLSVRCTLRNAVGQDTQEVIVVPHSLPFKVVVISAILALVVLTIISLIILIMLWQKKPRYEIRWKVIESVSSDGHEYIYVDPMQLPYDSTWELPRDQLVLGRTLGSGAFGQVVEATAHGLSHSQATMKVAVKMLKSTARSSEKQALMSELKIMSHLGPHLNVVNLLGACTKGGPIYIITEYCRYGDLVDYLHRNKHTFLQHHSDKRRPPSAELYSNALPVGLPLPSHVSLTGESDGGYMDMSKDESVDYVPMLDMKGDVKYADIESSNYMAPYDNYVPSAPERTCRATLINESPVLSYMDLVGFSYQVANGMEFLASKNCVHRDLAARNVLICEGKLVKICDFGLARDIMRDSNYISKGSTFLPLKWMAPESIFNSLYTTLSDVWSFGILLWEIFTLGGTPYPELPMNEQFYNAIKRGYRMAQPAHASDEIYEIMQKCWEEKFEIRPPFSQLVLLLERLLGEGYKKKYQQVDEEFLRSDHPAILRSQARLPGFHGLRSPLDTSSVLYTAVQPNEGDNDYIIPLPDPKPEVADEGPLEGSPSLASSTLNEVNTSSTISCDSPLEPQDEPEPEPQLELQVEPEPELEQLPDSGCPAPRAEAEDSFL
Method in brief: (§7)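 PDGFR counterscreen: cell-based receptor activation assay run like the CHO IR assay (20 min compound exposure, lysate capture, radiometric kinase readout). Compound tested at 30 uM; result as % of control response to 100 nM PDGF.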

[27] = tested on: Mus musculus; assay: Blood glucose concentration at predosing of 10 mpk; format: functional, organism-based
Method in brief: (§8)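 Male ob/ob mice, 12 weeks old, with ob/+ lean controls, housed 7–9 per cage on chow and water ad libitum. Daily oral gavage of compound or vehicle (0.5% methylcellulose). Food was removed 0–6 h after dosing on days 1 and 2, then fed ad libitum. Blood glucose was taken before dosing and at 24 h after dosing, n = 10/group.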

[28] = organism: Mus musculus; assay: Blood glucose level for the age- and sex-matched ob/+ lean mice; format: functional, organism-based; method in brief: as §8
[29] = tested on: Mus musculus; assay: Decrease in blood glucose concentration at 24 hr postdosing of 10 mpk; format: functional, organism-based; method in brief: as §8
[30] = tested on: Mus musculus; assay: Percent reduction of blood glucose level in a dose-dependent manner at 0.1 mpk administered once daily for 8-14 days by gavage to ad libitum fed animals; format: functional
[31] = tested on: Mus musculus; assay: Percent reduction of blood glucose level in a dose-dependent manner at 1 mpk administered once daily for 8-14 days by gavage to ad libitum fed animals; format: functional
[32] = tested on: Mus musculus; assay: Percent reduction of blood glucose level in a dose-dependent manner at 10 mpk administered once daily for 8-14 days by gavage to ad libitum fed animals; format: functional
[33] = bioavailability in preclinical species was measured after oral administration at the given dose (0.5 mg/kg) in rat; format: ADME, organism-based; conditions: in vivo; method in brief: as §3
[34] = target: Epidermal growth factor receptor (Homo sapiens) (UniProt P00533); assay: Percent epidermal growth factor receptor (EGFR) activity at 30 uM; format: functional; method in brief: as §4
[35] = target: Insulin-like growth factor 1 receptor (Homo sapiens) (UniProt P08069); assay: Percent insulin like growth factor receptor(IGFIR) activity at 30 uM; format: functional; method in brief: as §6
[36] = target: Platelet-derived growth factor receptor beta (Homo sapiens) (UniProt P09619); assay: Percent platelet derived growth factor receptor (PDGFR) activity at 30 uM; format: functional; method in brief: as §7
[37] = target: T1, Insulin receptor; assay: Activation of human insulin receptor tyrosine kinase (NA = inactive up to 100 uM); method in brief: as §5
[38] = target: Insulin-like growth factor 1 receptor (Homo sapiens) (UniProt P08069); assay: Percent insulin like growth factor receptor(IGFIR) activity at 30 uM ( NS = less than 5% activation); format: functional; method in brief: as §6

SMILES: Cn1cc(C2=C(O)C(O)=C(c3ccccc3)C(=O)C2=O)c2ccccc21
- clearance [1]: 2.28 mL/h/kg
- Clp [2]: 1.14 mL/h/kg
- Clp [3]: 1.2 mL/h/kg
- Cmax [4]: 5270 ng/mL
- Cmax [5]: 7590 ng/mL
- Cmax [6]: 4880 ng/mL
- AUC [7]: 278000 ng·h/mL
- AUC [8]: 8370 ng·h/mL
- AUC [9]: 21800 ng·h/mL
- AUC [10]: 89800 ng·h/mL
- AUC [11]: 266000 ng·h/mL
- bioavailability [12]: 59.2%
- bioavailability [13]: 66.5%
- T1/2 [14]: 66 h
- half-life [15]: 32 h
- T1/2 [16]: 93.5 h
- Vdss [17]: 0.31 L/kg
- Vd [18]: 0.1 L/kg
- Vdss [19]: 0.56 L/kg
- Tmax [20]: 2.5 h
- Tmax [21]: 8 h
- Tmax [22]: 10 h
- Activation [23]: inactive
- EC50 [24]: 0.3 µM
- Activation [25]: inactive
- Activation [26]: inactive
- Concentration [27]: 233 mg/dL
- Concentration [28]: 143 mg/dL
- Concentration [29]: 150 mg/dL
- Reduction [30]: 29%
- Reduction [31]: 47%
- Reduction [32]: 84%
- bioavailability [33]: 79.3%

SMILES: Cc1cccc2c(C3=C(O)C(O)=C(c4c[nH]c5ccccc45)C(=O)C3=O)c[nH]c12
- Activation [34]: 25%
- EC50 [24]: 7 µM
- Activation [35]: 32%

SMILES: O=C1C(O)=C(c2csc3ccccc23)C(=O)C(O)=C1c1ccccc1
- Activation [23]: inactive
- EC50 [24]: 1 µM
- Activation [25]: inactive
- Activation [26]: inactive

SMILES: O=C1C(O)=C(c2c[nH]c3ccccc23)C(=O)C(O)=C1c1ccccc1
- Activation [34]: 20%
- EC50 [24]: 0.3 µM
- Activation [35]: 41%
- Activation [26]: inactive

SMILES: C=CC(C)(C)c1[nH]c2ccccc2c1C1=C(O)C(O)=C(c2c[nH]c3c(CC=C(C)C)cccc23)C(=O)C1=O
- Activation [34]: 15%
- EC50 [24]: 5 µM
- Activation [35]: 38%
- Activation [36]: 6%

SMILES: O=C1C(O)=C(c2coc3ccccc23)C(=O)C(O)=C1c1ccccc1
- Activation [23]: inactive
- EC50 [24]: 1.5 µM
- Activation [25]: inactive
- Activation [26]: inactive

SMILES: COc1ccc(C2=C(O)C(O)=C(c3ccccc3)C(=O)C2=O)cc1
- Activation [23]: inactive
- EC50 [37]: Not Active
- Activation [38]: inactive
- Activation [26]: inactive

SMILES: O=C1C(O)=C(c2cccc3ccccc23)C(=O)C(O)=C1c1ccccc1
- EC50 [24]: 6 µM
- Activation [25]: inactive
- Activation [26]: inactive

SMILES: O=C1C(O)=C(c2ccc3ccccc3c2)C(=O)C(O)=C1c1ccccc1
- EC50 [24]: 30 µM
- Activation [25]: inactive
- Activation [26]: inactive
